# Reference: ChEMBL document CHEMBL1138405, “Limonoid orthoacetates and antiprotozoal compounds from the roots of Pseudocedrela kotschyi” (J Nat Prod, 2007)
# Columns and labels:
# Plasmodium falciparum = assay: Antiplasmodial activity against Plasmodium falciparum K1; type: functional, organism-based
# In short: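 P. falciparum K1 is a strain resistant to chloroquine and pyrimethamine.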
# Leishmania donovani = assay: Antiprotozoal activity against Leishmania donovani MHOM/ET/67/L82 amastigotes; type: functional, organism-based
# In short: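 L. donovani tested as axenic amastigotes.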
# [1] = test system: Trypanosoma brucei rhodesiense; assay: Antiprotozoal activity against Trypanosoma brucei rhodesiense STIB900; type: functional, organism-based
# Trypanosoma cruzi = assay: Antiprotozoal activity against Trypanosoma cruzi Tulahuen C2C4 trypomastigotes in L6 cells; type: functional, organism-based
# L6 = assay: Cytotoxicity against rat L6 cells; type: cell-based
SMILES,IC50 (Plasmodium falciparum) [µg/mL],IC50 (Leishmania donovani) [µg/mL],IC50 [1] [µg/mL],IC50 (Trypanosoma cruzi) [µg/mL],IC50 (L6) [µg/mL]
CC1(C)C(=O)C=C[C@]2(C)[C@H]3CC[C@@]4(C)[C@H](c5ccoc5)OC(=O)[C@H]5O[C@]54[C@]3(C)C(=O)C[C@@H]12 [DEACETOXY-7-OXOGEDUNIN],1.77,0.994,3.4,> 30,> 90
O=C(Cn1ccnc1[N+](=O)[O-])NCc1ccccc1 [BENZNIDAZOLE],,,,0.74,
CC1(C)C(=O)C=C[C@]2(C)[C@H]3CC[C@@]4(C)[C@H](c5ccoc5)OC(=O)[C@H]5O[C@]54[C@]3(C)[C@H](O)C[C@@H]12 [DEACETYLGEDUNIN],1.36,1.4,3.45,5.2,13.3
CCCCCCCCCCCCCCCCOP(=O)([O-])OCC[N+](C)(C)C [MILTEFOSINE],,0.12,,,
COc1cc([C@@H]2c3cc4c(cc3[C@H](O)[C@H]3COC(=O)[C@H]23)OCO4)cc(OC)c1OC [PODOFILOX],,,,,0.005
COC(=O)C[C@@H]1[C@](C)([C@@H](OC(C)=O)c2ccoc2)CC[C@@]23OC4(C)O[C@@]12[C@H](OC(=O)C(C)C)[C@@]1(OC(C)=O)[C@@H](OC(C)=O)[C@@]2(C)C[C@@]1(O4)[C@]31COC(=O)C[C@@H]21 [KOTSCHYIN A],> 5,> 30,11.6,> 30,> 90
